{"data": "Experimental data gathered from unrelated publications", "CA2": "Carbonic anhydrase 2 (CA2, Homo sapiens, UniProt P00918)", "Neuronal acetylcholine receptor; alpha9/alpha10": "Neuronal acetylcholine receptor; alpha9/alpha10 (Homo sapiens, UniProt Q9GZZ6+Q9UGM1)", "note": "Compare with care: the assays were run in different laboratories."}
{"SMILES": "COc1ccc(S(=O)(=O)Oc2cccc(C=NNC(=O)c3ccc(F)cc3)c2)cc1", "target": "CA2", "read-out": "enzyme activity", "action": "inhibitor", "technique": "absorbance", "quantity": "IC50", "value": "0.139 µM"}
{"SMILES": "CNC(=O)c1ccc(-c2cnn3ccc(C(=O)N(C)c4ccc(Cl)c(C(=O)O)c4)cc23)cc1", "target": "STE20-like serine/threonine-protein kinase (SLK, Homo sapiens, UniProt Q9H2G2)", "read-out": "enzyme activity", "action": "inhibitor", "quantity": "IC50", "value": "> 30 µM"}
{"SMILES": "COc1ccc(S(=O)(=O)Oc2ccccc2C=NNC(=O)c2ccc(F)cc2)cc1", "target": "CA2", "read-out": "enzyme activity", "action": "inhibitor", "technique": "absorbance", "quantity": "IC50", "value": "0.156 µM"}
{"SMILES": "COc1ccc2c3c([nH]c2c1)CCN(C)CC3", "target": "Neuronal acetylcholine receptor; alpha9/alpha10", "read-out": "ion current", "action": "antagonist", "technique": "two-electrode voltage clamp", "setting": "oocytes", "quantity": "IC50", "value": "3 µM"}
{"SMILES": "COC(=O)c1cc(N(C)C(=O)c2ccn3ncc(-c4ccc(C(=O)O)cc4)c3c2)ccc1Cl", "target": "cAMP-dependent protein kinase catalytic subunit alpha (PRKACA, Homo sapiens, UniProt P17612)", "read-out": "enzyme activity", "action": "inhibitor", "quantity": "IC50", "value": "> 30 µM"}
{"SMILES": "COc1ccc2[nH]c3c(c2c1)CCN(C)CC3", "target": "Neuronal acetylcholine receptor; alpha9/alpha10", "read-out": "ion current", "action": "antagonist", "technique": "two-electrode voltage clamp", "setting": "oocytes", "quantity": "IC50", "value": "3.2 µM"}
{"SMILES": "CC[N+]1(CC)CCN(c2ccc(NC(=O)c3cccc(C)n3)cc2)CC1", "target": "Neuronal acetylcholine receptor; alpha9/alpha10", "read-out": "ion current", "action": "agonist", "technique": "two-electrode voltage clamp", "setting": "oocytes", "quantity": "EC50", "value": "0.83 µM"}
{"SMILES": "CNC(=O)c1ccc(-c2cnn3ccc(C(=O)N(C)c4ccc(Cl)c(C(=O)OC)c4)cc23)cc1", "target": "Receptor tyrosine-protein kinase erbB-2 (ERBB2, Homo sapiens, UniProt P04626)", "read-out": "enzyme activity", "action": "inhibitor", "quantity": "IC50", "value": "> 30 µM"}
{"SMILES": "COc1ccc(S(=O)(=O)Oc2ccc(C=NNC(=O)c3ccc(F)cc3)cc2)cc1", "target": "CA2", "read-out": "enzyme activity", "action": "inhibitor", "technique": "absorbance", "quantity": "IC50", "value": "0.0974 µM"}
{"SMILES": "CCCNC(=O)c1ccc(N2CC[N+](CC)(CC)CC2)cc1", "target": "Neuronal acetylcholine receptor; alpha9/alpha10", "read-out": "ion current", "action": "agonist", "technique": "two-electrode voltage clamp", "setting": "oocytes", "quantity": "EC50", "value": "11 µM"}
